Screening data: PubChem, several laboratories
CHOP UPR activ: apoptotic UPR (CHOP) activation | AID 449763 | activation, % at 10 µM | 330,000 tested, 0.34% active | CHO-CHOP luciferase reporter, luminescence; percent of tunicamycin response over DMSO baseline;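 active means at 10 µM dose, activation of 40% or more, normalized to positive control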;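 further: 100% = tunicamycin at 10 µg/mL and 0% = DMSO alone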
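Test system: CHO-CHOP cells, stable luciferase reporter of PERK-eIF2a-CHOP signalling | Quantity: 500 CHO-CHOP cells per well | Buffer or medium: F12 plus 10% serum | Compound dosing: 10 µM single point, 0.5% DMSO | Schedule: 6 h compound treatment, 37 °C | Signal: Luciferase luminescence | Control set: Tunicamycin high control, DMSO low control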
p-CIP stab down: p/CIP protein destabilization | 290,000 tested, 0.01% active | decrease of EGFP signal, % at 10 µM | AID 1984 | F442A p/CIP-EGFP cells, EGFP fluorescence, 16 h | Q05BA5;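 active means EGFP signal decrease of at least 30% at 10 µM or well 3 SD below plate mean, unless failing retest; inactive means the rest, including hits failing retest or dose response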
Dynein transport: blocks dynein driven cargo transport along microtubules | 3617.4 mouse cells, GR-EGFP nuclear translocation imaging; test concentration mostly 20 µM; stimulated with dexamethasone, 1 µM; stronger effect = lower value | z-score, hits read low | 220,000 tested, 0.47% active | AID 1381;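 active means plate z-score of nuclear minus cytoplasmic receptor signal below a set negative limit, without overly bright fluorescence or cell loss, cut at about -3.5 in these data, passing the limit was not always enough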;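 further: z-score of nuclear minus cytoplasmic ring GR-EGFP intensity difference per well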
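Buffer or medium: tetracycline-free induction medium containing charcoal-stripped FBS / Reagent: dexamethasone agonist, 1.0 µM final, for 30 min / Technique: automated 10x imaging of fixed Hoechst-stained cells / Times: induction 48 h, compound 1 h, agonist 30 min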
XBP1 UPR activ: adaptive UPR (XBP1) activation | CHO-XBP1 luciferase reporter, IRE1-XBP1 UPR activation, luminescence; percent of tunicamycin response, DMSO as zero | 330,000 tested, 0.33% active | activation, % at 20 µM | AID 463104;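 active means versus positive control, 20 µM dose yields 30% or more activation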;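 further: 100% = tunicamycin at 10 µg/mL and 0% = DMSO only wells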
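Material: IRE1-XBP1 luciferase reporter CHO line / Quantity: one thousand reporter cells per well / Buffer or medium: F12 with 10% serum / Compound: 20 µM single concentration, DMSO 1% / Times: 6 h treatment, 37 °C / Detection: Steady-Glo luciferase glow luminescence, 10 min after reagent addition / Benchmarks: tunicamycin high, DMSO low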
Beta2AR agonist: agonists of human beta-2 adrenergic receptor inducing internalization; P07550; Am2.2-beta2AR cells, FAP receptor internalization, flow cytometry; response, % (test concentration not listed); 340,000 tested, 0.43% active;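 active means response above a set limit, near 3 SD of response in nonfluorescent compounds, cut at about 42% in these data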
Target sequence (P07550 whole entry, looked up): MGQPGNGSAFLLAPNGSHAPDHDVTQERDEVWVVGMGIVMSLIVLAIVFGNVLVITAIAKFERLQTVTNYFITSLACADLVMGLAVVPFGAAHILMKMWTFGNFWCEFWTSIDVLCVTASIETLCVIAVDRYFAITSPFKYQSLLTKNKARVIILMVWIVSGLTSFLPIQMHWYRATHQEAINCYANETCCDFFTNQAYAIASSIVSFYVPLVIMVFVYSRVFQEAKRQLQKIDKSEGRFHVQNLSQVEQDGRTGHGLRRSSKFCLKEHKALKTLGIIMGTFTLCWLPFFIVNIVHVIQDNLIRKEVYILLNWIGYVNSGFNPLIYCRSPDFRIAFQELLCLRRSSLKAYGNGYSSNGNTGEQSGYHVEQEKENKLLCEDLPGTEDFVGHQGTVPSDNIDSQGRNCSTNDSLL
CHOP inh: inhibitors of CHOP induction in ER stress response | AID 2732 | inhibition, % at 10 µM | 220,000 tested, 3.8% active | CHO-K1 CHOP-promoter luciferase, tunicamycin-induced, 15-18 h;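 active means compounds that reduced the stress-induced luciferase reporter signal by more than about 70% of percent inhibition, limit read from the data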;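 further: 0% = tunicamycin plus vehicle and 100% = wells without tunicamycin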
Active calls of the source: *; . = no result given. The full list was thinned out, with hits kept by preference.

SMILES	CHOP UPR activ	p-CIP stab down	Dynein transport	XBP1 UPR activ	Beta2AR agonist	CHOP inh
COc1ccc(CN(C)C(=O)[C@H](Cc2ccccc2)NC(=O)c2ccco2)c(OC)c1	0.4	.	.	-2.1	12.5	.
O=C(CSc1ncnc2c1cnn2-c1ccc(F)cc1)NCc1ccc2c(c1)OCO2	1.7	-0.1	0.262	1.4	-0.1	88.6*
Cc1cc(C)nc(NC(=O)c2ccc3c(c2)OCO3)c1	5.2	-7.1	-0.21	3.0	.	8.0
CN(C)S(=O)(=O)c1ccc(NC(=O)CN2C(=O)NC(Cc3ccccc3)C2=O)cc1 (stereo unspecified)	-1.1	.	.	1.7	-1.6	.
COc1ccc(S(=O)(=O)N2CCN(C(=O)Cc3ccsc3)CC2)cc1	0.4	.	.	-0.4	5.2	.
O=C(NNC(=O)c1cc(OCC(F)(F)F)ccc1OCC(F)(F)F)c1ccc(Cl)c(Cl)c1	0.5	3.4	.	-1.1	-8.8	81.6*
CN[C@@H](C)C(=O)NC[C@H]1O[C@@H](n2cnc3c(N)ncnc32)[C@H](O)[C@@H]1O	3.2	.	.	1.3	0.2	.
CC1(C)C(=O)C=CC(=O)C(C)(C)C(=O)C=CC(=O)C(C)(C)C2=CC=C(O2)C(C)(C)C(=O)C=CC1=O	.	.	.	.	62.3*	.
O=C(C1CCN(c2nnc(-n3cccc3)s2)CC1)N1CCN(c2cccc(C(F)(F)F)c2)CC1	-2.2	0.2	0.161	-3.2	-2.8	76.6*
Clc1ccc(OCc2nc(-c3ccccn3)no2)c(Br)c1	-3.0	-3.5	-0.832	-5.0	-6.2	72.0*
C#CCn1c(S(=O)(=O)Cc2ccc(C)cc2)nc(-c2ccccc2)c1-c1ccccc1	4.2	7.4	-1.17	-0.2	2.2	22.2
COc1ccc2[nH]cc(CCNC(=O)C3CC(=O)N(c4ccc(Cl)cc4)C3)c2c1 (stereo unspecified)	-1.8	1.6	.	-2.6	8.9	.
CC(=O)Oc1ccccc1N(C(C)=O)S(=O)(=O)c1ccc2ccccc2c1	0.9	0.5	-0.175	1.2	2.6	12.4
Cc1ccccc1OCCCC(=O)Nc1ccc(Br)cc1	-2.5	-15.2	-0.972	0.2	0.4	95.8*
NC(=O)c1ccsc1NC(=O)COC(=O)[C@@H]1CCCN1C(=O)c1cccs1	.	.	.	.	1.8	.
CCOc1ccc(Oc2c(/C=N/NC(=O)COc3ccccc3OC)c(C)nn2-c2ccccc2)cc1	0.6	-7.0	0.344	3.0	-5.4	85.1*
C=CCNc1nc(N)c([N+](=O)[O-])c(Nc2cccc(Cl)c2)n1	-2.0	-7.0	.	6.1	6.0	.
CCCCN(C(=O)c1cccc(S(=O)(=O)N(C)c2ccc(C)cc2)c1)c1c(N)n(CCCC)c(=O)[nH]c1=O	-0.8	.	.	-4.7	-7.2	.
COc1ccc(CN(C(=O)CSc2nnc(-c3ccccc3C)o2)c2ccc(F)cc2)cc1	1.7	2.8	-0.287	-4.5	4.2	4.4
CCOC(=O)N1CCN(C(=O)CSc2ccc(-c3cccc(OC)c3)nn2)CC1	-1.5	8.2	1.63	-1.6	-14.4	77.0*
Cc1sc(NC(=O)CSC2=NCCS2)nc1-c1ccccc1	0.8	12.2	0.62	1.8	0.3	72.6*
O=C(O)Cc1sc(N/N=C\c2ccncc2)nc1-c1ccccc1	0.1	-139.8	2.43	-1.5	-1.6	-8.8
Cc1cc2c(cc1C)NC(=O)CC(C(F)(F)C(F)(F)C(F)(F)F)=N2	1.5	-9.0	0.363	-0.3	-0.6	72.9*
CC(=O)c1c(OC(=O)c2ccccc2)c2ccccc2n1C	0.1	-13.2	0.266	5.3	5.9	70.5*
Cc1nn(Cc2c(Cl)cccc2Cl)c(Cl)c1/C=N/NC(=O)c1cccnc1	2.9	-2.6	-0.682	1.3	4.5	27.9
CCOc1cc(C)c(C(C)C)cc1S(=O)(=O)n1ccc(C)n1	0.7	-3.5	-1.26	-1.1	15.6	77.3*
CN(C)S(=O)(=O)c1ccc(/C(O)=C2/C(=O)C(=O)N(CCCN3CCOCC3)C2c2ccncc2)cc1 (stereo unspecified)	0.4	.	.	-1.4	-3.7	.
CS(=O)(=O)c1ccc(Cl)c(NC(=O)COC(=O)c2cccc(C#N)c2)c1	-0.2	14.0	-0.905	-1.6	-8.1	-5.9
